How the values were obtained:
Assay type in all cases: functional, cell-based
[1] = Cytotoxicity against human MKN45 cells after 72 hrs by MTT assay; settings: MKN-45, 72 h
Summary of the method: (§1)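 Cells suspended in MEM medium, plated and incubated 24 h at 37 °C in 5% CO₂, then exposed to compounds at indicated final concentrations for 72 h. IC₅₀ from averages of three determinations, relative to DMSO vehicle control.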

MDA-MB-231 = assay: Cytotoxicity against human MDA-MB-231 cells after 72 hrs by MTT assay; settings: MDA-MB-231, 72 h; summary of the method: as §1
HT-29 = assay: Cytotoxicity against human HT-29 cells after 72 hrs by MTT assay; settings: HT-29, 72 h; summary of the method: as §1
[2] = Cytotoxicity against human H460 cells after 72 hrs by MTT assay; settings: NCI-H460, 72 h; summary of the method: as §1

Structure (SMILES)	IC50 [1] [nM]	IC50 (MDA-MB-231) [nM]	IC50 (HT-29) [nM]	IC50 [2] [nM]
CS(=O)(=O)N1CCN(Cc2cc3nc(-c4cccc5[nH]ncc45)nc(N4CCOCC4)c3s2)CC1 [PICTILISIB]	600			
CCN(CC)CCCNc1nc(-c2ccc(NC(=O)Nc3ccc(C)cc3)cc2)nc2c(Cl)c(Cl)sc12	3320	3040	890	1240
CN(C)CCNc1nc(-c2ccc(NC(=O)Nc3ccc(Cl)cc3Cl)cc2)nc2ccsc12	2360	2450	1320	1650
CCN(CC)CCNc1nc(-c2ccc(NC(=O)Nc3ccccc3Cl)cc2)nc2ccsc12	750	680	620	320
CCN(CC)CCNc1nc(-c2ccc(NC(=O)Nc3ccc(Cl)cc3Cl)cc2)nc2ccsc12	1520	2480	1940	1890
CN(C)CCCNc1nc(-c2ccc(NC(=O)Nc3ccccc3Cl)cc2)nc2ccsc12	690	590	390	430
CCN(CC)CCCNc1nc(-c2ccc(NC(=O)Nc3ccccc3)cc2)nc2c(Cl)c(Cl)sc12	1640	1780	820	850
Cc1ccc(NC(=O)Nc2ccc(-c3nc(NCCN(C)C)c4sccc4n3)cc2)cc1	2380	2180	2150	1880
CN(C)CCNc1nc(-c2ccc(NC(=O)Nc3ccccc3Cl)cc2)nc2c(Cl)c(Cl)sc12	1170	1350	570	440
CN(C)CCNc1nc(-c2ccc(NC(=O)Nc3ccc(F)cc3)cc2)nc2c(Cl)c(Cl)sc12	1350	1240	890	590
Cc1ccc(NC(=O)Nc2ccc(-c3nc(NCCCN(C)C)c4sc(Cl)c(Cl)c4n3)cc2)cc1	3700	4980	1320	1110
CN(C)CCCNc1nc(-c2ccc(NC(=O)Nc3ccc(Cl)cc3Cl)cc2)nc2c(Cl)c(Cl)sc12	2560	3490	1320	980
CN(C)CCCNc1nc(-c2ccc(NC(=O)Nc3ccccc3F)cc2)nc2ccsc12	730	660	470	530
CCN(CC)CCCNc1nc(-c2ccc(NC(=O)Nc3ccc(C)cc3)cc2)nc2ccsc12	1760	1980	1620	1240
CCN(CC)CCCNc1nc(-c2ccc(NC(=O)Nc3ccccc3)cc2)nc2ccsc12	980	1230	730	680
CCN(CC)CCNc1nc(-c2ccc(NC(=O)Nc3ccccc3Cl)cc2)nc2c(Cl)c(Cl)sc12	1130	1410	550	460
CN(C)CCNc1nc(-c2ccc(NC(=O)Nc3ccc(F)cc3)cc2)nc2ccsc12	330	540	350	390
CCN(CC)CCNc1nc(-c2ccc(NC(=O)Nc3ccc(C)cc3)cc2)nc2c(Cl)c(Cl)sc12	1450	2010	950	840
CCN(CC)CCNc1nc(-c2ccc(NC(=O)Nc3ccc(Cl)cc3)cc2)nc2ccsc12	370	550	150	190
CN(C)CCNc1nc(-c2ccc(NC(=O)Nc3ccccc3F)cc2)nc2ccsc12	530	600	510	410

Structure (SMILES)	IC50 [1] [nM]	IC50 (MDA-MB-231) [nM]	IC50 (HT-29) [nM]	IC50 [2] [nM]
CCN(CC)CCCNc1nc(-c2ccc(NC(=O)Nc3ccc(Cl)cc3)cc2)nc2c(Cl)c(Cl)sc12	720	660	250	270
CCN(CC)CCNc1nc(-c2ccc(NC(=O)Nc3ccc(Cl)cc3)cc2)nc2c(Cl)c(Cl)sc12	890	750	430	320
CCN(CC)CCCNc1nc(-c2ccc(NC(=O)Nc3ccc(F)cc3)cc2)nc2ccsc12	470	530	340	290
CCN(CC)CCCNc1nc(-c2ccc(NC(=O)Nc3ccccc3Cl)cc2)nc2ccsc12	390	500	340	200
CN(C)CCNc1nc(-c2ccc(NC(=O)Nc3ccccc3Cl)cc2)nc2ccsc12	850	550	310	230
CCN(CC)CCCNc1nc(-c2ccc(NC(=O)Nc3ccccc3F)cc2)nc2ccsc12	580	860	550	370
CN(C)CCNc1nc(-c2ccc(NC(=O)Nc3ccc(Cl)cc3)cc2)nc2c(Cl)c(Cl)sc12	910	870	460	300
CCN(CC)CCNc1nc(-c2ccc(NC(=O)Nc3ccc(F)cc3)cc2)nc2c(Cl)c(Cl)sc12	1370	1130	650	500
CN(C)CCCNc1nc(-c2ccc(NC(=O)Nc3ccc(F)cc3)cc2)nc2c(Cl)c(Cl)sc12	1120	980	430	650
CCN(CC)CCNc1nc(-c2ccc(NC(=O)Nc3ccccc3F)cc2)nc2ccsc12	1040	580	610	430
CCN(CC)CCCNc1nc(-c2ccc(NC(=O)Nc3ccccc3Cl)cc2)nc2c(Cl)c(Cl)sc12	1450	970	410	330
CN(C)CCNc1nc(-c2ccc(NC(=O)Nc3ccc(Cl)cc3)cc2)nc2ccsc12	250	310	95	130
CCN(CC)CCCNc1nc(-c2ccc(NC(=O)Nc3ccc(F)cc3)cc2)nc2c(Cl)c(Cl)sc12	1700	1630	350	450
CCN(CC)CCNc1nc(-c2ccc(NC(=O)Nc3ccc(Cl)cc3Cl)cc2)nc2c(Cl)c(Cl)sc12	1770	1920	1140	1300
CN(C)CCNc1nc(-c2ccc(NC(=O)Nc3ccc(Cl)cc3Cl)cc2)nc2c(Cl)c(Cl)sc12	3460	3500	1280	1520
CCN(CC)CCCNc1nc(-c2ccc(NC(=O)Nc3ccc(Cl)cc3Cl)cc2)nc2c(Cl)c(Cl)sc12	5720	3940	1230	1170
CN(C)CCCNc1nc(-c2ccc(NC(=O)Nc3ccccc3Cl)cc2)nc2c(Cl)c(Cl)sc12	1330	1560	820	490
CN(C)CCCNc1nc(-c2ccc(NC(=O)Nc3ccc(Cl)cc3Cl)cc2)nc2ccsc12	2270	1860	1860	1020
CN(C)CCCNc1nc(-c2ccc(NC(=O)Nc3ccc(Cl)cc3)cc2)nc2c(Cl)c(Cl)sc12	1530	1160	330	230
CN(C)CCNc1nc(-c2ccc(NC(=O)Nc3ccccc3)cc2)nc2ccsc12	1120	1310	620	640

— ChEMBL document CHEMBL3352345, “Design, synthesis and biological evaluation of novel thieno[3,2-d]pyrimidine derivatives containing diaryl urea moiety as potent antitumor agents” (Eur J Med Chem, 2014)
